# From ChEMBL document CHEMBL1156051, “Synthesis and evaluation of lysophosphatidylserine analogues as inducers of mast cell degranulation. Potent activities of lysophosphatidylthreonine and its 2-deoxy derivative” (J Med Chem, 2009)
# The source made the active and inactive calls. The rule behind the calls is not given here.
# Columns and labels:
# [1] = tested on: Mast cell; assay: Ratio of lysophosphatidylserine EC50 to compound EC50 for induction of concanavalin A-stimulated C57BL/6 mouse peritoneal mast cell […] associated histamine release; format: functional
# [2] = tested on: Mast cell; assay: Induction of Wistar rat peritoneal mast cell degranulation assessed as concanavalin A-induced histamine release at 0.03 uM pretreated for 15 mins measured after washout with 0.5% fatty acid-free BSA by fluorometric assay; format: functional, cell-based
# Method in brief: (§1)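 Rat peritoneal mast cells preincubated with analogue, then washed with buffer containing 0.01% or 0.5% fatty-acid-free BSA. Cells then challenged with concanavalin A, and histamine release measured.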
# [3] = organism: Rattus norvegicus; assay: Ratio of compound activity over lysophosphatidylserine activity for induction of hypothermic effect in Wistar rat; format: functional
# [4] = tested on: Mast cell; assay: Ratio of lysophosphatidylserine EC50 to compound EC50 for induction of concanavalin A-stimulated Wistar rat peritoneal mast cell […] associated histamine release; format: functional
# [5] = biological target: Probable G-protein coupled receptor 34 (Mus musculus) (UniProt Q9R1K6); assay: Activation of mouse GPR34 expressed in CHOK1 cells assessed as increase in intracellular calcium level by spectrofluorimetry; format: functional, cell-based; conditions: CHO-K1
# Sequence of Probable G-protein coupled receptor 34 (Mus musculus) (Q9R1K6 whole entry): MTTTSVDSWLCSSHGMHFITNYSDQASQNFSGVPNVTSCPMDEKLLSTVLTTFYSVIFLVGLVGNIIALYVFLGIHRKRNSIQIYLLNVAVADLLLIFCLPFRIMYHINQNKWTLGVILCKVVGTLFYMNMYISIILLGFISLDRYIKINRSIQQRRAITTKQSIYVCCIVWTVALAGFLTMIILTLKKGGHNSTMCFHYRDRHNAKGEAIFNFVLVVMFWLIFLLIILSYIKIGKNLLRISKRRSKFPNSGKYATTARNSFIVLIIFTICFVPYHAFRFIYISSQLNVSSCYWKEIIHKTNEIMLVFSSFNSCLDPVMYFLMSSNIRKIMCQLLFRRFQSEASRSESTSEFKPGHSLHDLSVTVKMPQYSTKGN
# Method in brief: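 Fura-2-loaded CHO-K1 cells stably expressing flag-tagged GPR34 (G418 selection, then anti-flag immunomagnetic positive selection), stimulated with analogue at 2 μM; [Ca2+]i read fluorometrically as ratio of 500 nm emission at 340/380 nm excitation.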
# [6] = tested on: G protein-coupled receptor 34 (Mus musculus); assay: Activation of mouse GPR34 expressed in CHOK1 cells assessed as phosphorylated ERK level at 0.01 to 10 uM by Western blotting; conditions: CHO-K1
# [7] = tested on: Mast cell; assay: Induction of Wistar rat peritoneal mast cell degranulation assessed as concanavalin A-induced histamine release at 0.03 uM pretreated for 15 mins measured after washout with 0.01% fatty acid-free BSA by fluorometric assay; format: functional, cell-based; method in brief: as §1
# [8] = tested on: Mast cell; assay: Induction of Wistar rat peritoneal mast cell degradation assessed as concanavalin A-induced histamine release at 0.01 to 10 uM after 15 mins fluorometric assay; format: functional, cell-based
# Method in brief: (§2)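 Peritoneal mast cells at 5 × 10^4/mL in HEPES-buffered Tyrode stimulated with analogue plus 100 μg/mL concanavalin A for 15 min at 37 C. Supernatant histamine measured fluorometrically and expressed as percent of total cell histamine. Means ± SE of three independent experiments.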
# [9] = organism: Mus musculus; assay: Ratio of compound activity over lysophosphatidylserine activity for induction of hypothermic effect in C57BL/6 mouse; format: functional
# [10] = tested on: Mast cell; assay: Induction of C57BL/6 mouse peritoneal mast cell degradation assessed as concanavalin A-induced histamine release after 15 mins fluorometric assay; format: functional, cell-based; conditions: C57BL/6, Mast cell, 0.25 h
# Method in brief: (§3)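 Peritoneal mast cells at 5 × 10^4/mL in HEPES-buffered Tyrode stimulated with analogue plus 10 μg/mL concanavalin A for 15 min at 37 C. Supernatant histamine measured fluorometrically and expressed as percent of total cell histamine. Means ± SE of three independent experiments.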
# [11] = tested on: G protein-coupled receptor 34 (Mus musculus); assay: Activation of mouse GPR34 expressed in CHOK1 cells assessed as total ERK level at 0.01 to 10 uM by Western blotting; conditions: CHO-K1
# [12] = tested on: CHO-K1; assay: Increase in MAPK level in CHOK1 cells at 0.01 to 10 uM by Western blotting; format: functional, cell-based; conditions: Cricetulus griseus
# Method in brief: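 Serum-starved mock (empty vector) transfected CHO-K1 cells were stimulated for 5 min at 37 C and cooled on ice to stop. Lysates (6 μg protein) were Western blotted for phospho- and total p42/p44 MAP kinase.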
# [13] = tested on: Mast cell; assay: Induction of C57BL/6 mouse peritoneal mast cell degradation assessed as concanavalin A-induced histamine release at 0.01 to 10 uM after 15 mins fluorometric assay; format: functional, cell-based; method in brief: as §3
# [14] = tested on: G protein-coupled receptor 34 (Mus musculus); assay: Activation of mouse GPR34 expressed in CHOK1 cells assessed as increase in intracellular calcium level by spectrofluorimetry; conditions: CHO-K1
# [15] = tested on: Rattus norvegicus; assay: Effect on hypothermic effect in Wistar rat assessed as reduction in rectal temperature at 20 to 100 ug, iv measured every 5 to 10 mins for 60 mins; format: functional, organism-based
# Method in brief: (§4)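 Analogue suspended in PBS with 0.1% BSA and given intravenously; rectal temperature read with a rectal probe every 5 or 10 min for 60 min. Means ± SE of three independent experiments.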
# [16] = biological target: Probable G-protein coupled receptor 34 (Mus musculus) (UniProt Q9R1K6); assay: Activation of mouse GPR34 expressed in CHOK1 cells assessed as phosphorylated ERK level at 0.01 to 10 uM by Western blotting; format: cell-based; conditions: CHO-K1
# Method in brief: (§5)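 Serum-starved CHO-K1 cells stably expressing flag-tagged GPR34 were stimulated with analogue for 5 min at 37 C and stopped by rapid cooling on ice. Lysates (6 μg protein) were Western blotted with antibodies to phospho-p42/p44 and total p42/p44 MAP kinase. Mock-transfected cells served as control.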
# [17] = tested on: Mast cell; assay: Ratio of compound activity over lysophosphatidylserine activity for induction of anti-DNP IgE-stimulated Wistar rat peritoneal mast cell […] associated histamine release; format: functional
# [18] = tested on: Mus musculus; assay: Increase in plasma histamine level in iv dosed C57BL/6 mouse after 2 mins by EIA; format: functional, organism-based
# Method in brief: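 Mice injected i.v. with analogue in PBS with 0.1% BSA; blood taken 2 min after injection and plasma histamine measured by enzyme immunoassay. Means ± SE of three independent experiments.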
# [19] = biological target: Probable G-protein coupled receptor 34 (Mus musculus) (UniProt Q9R1K6); assay: Activation of mouse GPR34 expressed in CHOK1 cells assessed as inhibition of forskolin-induced cAMP production at 0.01 to 10 uM after 30 mins by EIA; format: functional, cell-based; conditions: CHO-K1
# Method in brief: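 CHO-K1 stably expressing flag-tagged mouse GPR34, cultured overnight, pretreated 20 min with 0.5 mM IBMX, then costimulated with analogue plus 25 μM forskolin for 30 min at 37 C; cAMP measured by EIA, level without ligand set as 100%.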
# [20] = tested on: Mast cell; assay: Induction of Wistar rat peritoneal mast cell degradation assessed as anti-DNP IgE-induced histamine release at 0.01 to 10 uM after 15 mins fluorometric assay; format: functional, cell-based
# [21] = biological target: Probable G-protein coupled receptor 34 (Mus musculus) (UniProt Q9R1K6); assay: Activation of mouse GPR34 expressed in CHOK1 cells assessed as total ERK level at 0.01 to 10 uM by Western blotting; format: cell-based; conditions: CHO-K1; method in brief: as §5
# [22] = tested on: Mast cell; assay: Induction of Wistar rat peritoneal mast cell degradation assessed as concanavalin A-induced histamine release after 15 mins fluorometric assay; format: functional, cell-based; conditions: 0.25 h; method in brief: as §2
# [23] = Cytotoxicity against concanavalin A-stimulated Wistar rat peritoneal mast cells assessed as LDH release at 50 uM; format: cell-based
# [24] = tested on: Mus musculus; assay: Effect on hypothermic effect in C57BL/6 mouse assessed as reduction in rectal temperature at 1 to 5 ug, iv measured every 5 to 10 mins for 60 mins; format: functional, organism-based; method in brief: as §4
# [25] = tested on: CHO-K1; assay: Inhibition of forskolin-induced cAMP production in CHOK1 cells at 0.01 to 10 uM after 30 mins by EIA; format: functional, cell-based; conditions: Cricetulus griseus
# Method in brief: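 Mock-transfected CHO-K1 cells were cultured overnight and pretreated 20 min with 0.5 mM IBMX, then costimulated with analogue and 25 μM forskolin for 30 min at 37 C; accumulated cAMP was measured by EIA.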
# [26] = tested on: CHO-K1; assay: Increase in intracellular calcium level in CHOK1 cells by spectrofluorimetry; format: functional, cell-based; conditions: Cricetulus griseus
# Method in brief: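 Fura-2-loaded mock-transfected CHO-K1 cells were stimulated at 2 μM; [Ca2+]i read as 500 nm emission ratio at 340/380 nm excitation.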
smiles,measurement,setting,value
CCCCCCCCCCCCCCCCCC(=O)OC[C@@H](O)COP(=O)(O)O[C@H](C)[C@H](N)C(=O)O,Ratio EC50,[1],10
same,Activity,[2],inactive
same,Ratio,[3],50
same,Ratio EC50,[4],10
same,Activity,[5],inactive
same,Activity,[6],inactive
same,Activity,[7],Active
same,Activity,[8],Active
same,Ratio,[9],20
same,EC50,[10],10 nM
same,Activity,[11],inactive
same,Activity,[12],inactive
same,Activity,[13],Active
same,Activity,[14],inactive
same,Activity,[15],Active
same,Activity,[16],inactive
same,Ratio,[17],10
same,Activity,[18],Active
same,Activity,[19],inactive
same,Activity,[20],Active
same,Activity,[21],inactive
same,EC50,[22],40 nM
same,Activity,[23],Non-toxic
same,Activity,[24],Active
same,Activity,[25],inactive
same,Activity,[26],inactive
